# Bioassay records (PubChem BioAssay)
# LMPTP block: LMPTP phosphatase inhibitors, primary screen, biochemical, fluorescence intensity, uHTS. Low molecular weight phosphotyrosine protein phosphatase (Homo sapiens), P24666. recombinant LMPTP-A, OMFP fluorogenic substrate. inhibition, % at 20 µM. hit rate 0.22% among 360,000. AID 651560, 2012;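 active = compounds that cut the enzyme signal by at least half of the control window in the single-dose screen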;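 note: plate controls were DMSO wells with enzyme plus substrate for no effect and substrate without enzyme for full effect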
# Target sequence (P24666 whole entry, looked up): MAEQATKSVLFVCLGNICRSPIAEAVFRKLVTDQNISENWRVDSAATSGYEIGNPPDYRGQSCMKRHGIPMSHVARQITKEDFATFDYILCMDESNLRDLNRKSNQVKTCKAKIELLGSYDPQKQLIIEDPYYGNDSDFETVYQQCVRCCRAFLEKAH
#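 Test system: LMPTP-A phosphatase enzyme; input: 0.625 nM LMPTP-A final; reagent: OMFP substrate, 400 µM final; compound dosing: 20 µM single dose, 3% DMSO; incubation: 50 min dark incubation at room temperature; measured by: endpoint fluorescence intensity from OMFP dephosphorylation; measure: % inhibition relative to no-enzyme and uninhibited control wells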
# SUMO1 PPI mod: modulators of SUMO1 protein-protein interactions, primary screen, biochemical, uHTS; Small ubiquitin-related modifier 1 (Homo sapiens), P63165; SUMO1 binding to a labelled peptide, TR-FRET, 1 h; inhibition, % at 20 µM; hit rate 0.33% among 360,000; in the data active = inhibition above about 37%
# Target sequence (P63165 whole entry, looked up): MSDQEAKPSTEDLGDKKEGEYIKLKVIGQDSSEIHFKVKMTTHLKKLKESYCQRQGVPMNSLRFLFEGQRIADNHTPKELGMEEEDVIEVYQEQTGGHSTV
# DNMT1 inh: human DNMT1 methyltransferase inhibitors, primary screen, biochemical, molecular beacon, fluorescence, HinP1I cleavage, uHTS; inhibition (reported as % activation of signal), % at 10 µM; hit rate 0.83% among 360,000; AID 588458, 2011; in the data active = inhibition above about 50%
# Scp1 inh: Scp-1 phosphatase inhibitors, primary screen, biochemical, colorimetric, uHTS. Recombinant Scp1, phosphopeptide, malachite green phosphate absorbance. Carboxy-terminal domain RNA polymerase II polypeptide A small phosphatase 1 (Homo …. AID 493091, 2011. inhibition, % at 20 µM. hit rate 0.88% among 340,000;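 active = inhibition above about 50% at 20 µM, limit read from the data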;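 note: plate controls were DMSO wells with enzyme for no effect and wells lacking enzyme for full effect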
# Target sequence (Q9GZU7 76-261 limits assumed): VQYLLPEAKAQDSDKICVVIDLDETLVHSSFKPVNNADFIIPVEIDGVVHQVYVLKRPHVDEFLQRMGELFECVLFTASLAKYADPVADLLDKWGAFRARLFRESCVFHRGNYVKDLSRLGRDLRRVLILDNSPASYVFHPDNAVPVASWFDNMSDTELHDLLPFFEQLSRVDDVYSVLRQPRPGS
#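 System: SCP-1 catalytic domain; Reagent: Phospho 17-mer peptide substrate; Doses: one concentration, 20 µM, with 1.0% DMSO; Incubation: 45 min room-temperature reaction, 5 min colour, 30 min stabiliser; Signal: Phosphate-binding colour reagent, absorbance read at 630 nm.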
# GRK2 aptamer HTS: compounds blocking aptamer binding on GRK2 – biochemical, human GRK2, bead flow cytometry, HTS, primary screen; inhibition of aptamer binding, % at 10 µM; AID 488847, 2010; hit rate 0.59% among 330,000; Beta-adrenergic receptor kinase 1 (Homo sapiens), P25098; FAM-aptamer displacement from GRK2;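 active = inhibition of aptamer binding above 40%, roughly 3 SD of noise, on plates passing a quality check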;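 note: median bead fluorescence of bound FAM aptamer so fluorescent compounds give negative values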
# STEP block: STEP phosphatase inhibitors, primary screen, biochemical, fluorescence intensity, uHTS; hit rate 0.25% among 360,000; recombinant STEP, OMFP fluorogenic substrate; inhibition, % at 20 µM;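 active = inhibition at 20 µM, scaled per plate between control wells, above about 37%, limit read from the data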;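 note: 0% = DMSO with enzyme and substrate and 100% = substrate only without enzyme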
#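 Also added – OMFP at 25 µM · Test system – STEP tyrosine phosphatase · Technique – FITC-channel fluorescence of OMFP product · Schedule – 20 min at room temperature, dark · Evaluation – control-normalized % inhibition with plate pattern correction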
# DNMT1 interf DR: spectral interference with molecular beacon fluorescence, dose response, artefact control for DNMT1 inhibitor project, biochemical, fluorescent molecular beacon; shares compounds with DNMT1 inh; spectral interference counter-screen; IC50, µM; 200 tested, under 10 active; AID 602382, 2012; call rule not given here
# DNMT1 inh conf: DNMT1 methyltransferase inhibitor retest, confirmation, biochemical, molecular beacon, fluorescence, single concentration | shares compounds with DNMT1 inh | DNMT1 molecular beacon HinP1I cleavage | inhibition, % at 10 µM | AID 602385, 2012 | hit rate 8% among 2,300;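 active = average inhibition of at least 30% in the single-concentration confirmation test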
# Beacon interf: shows spectral interference in the DNMT1 beacon assay; shares compounds with DNMT1 inh; DNMT1 molecular beacon spectral interference counterscreen, fluorescence 485/520; activation (fluorescence interference), % at 10 µM; hit rate 1% among 2,300; AID 602387;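 active = activation of at least 30% at 10 µM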;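 note: DNMT1 catalytic domain with a HinP1I cleavage step and a FAM/dabcyl DNA beacon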
# Active calls of the source: *; . = not tested or not shown. Rows were chosen to be rich in hits. Some 2.1% of all compounds tested hit in one or more screens of this group.
SMILES,LMPTP block,SUMO1 PPI mod,DNMT1 inh,Scp1 inh,GRK2 aptamer HTS,STEP block,DNMT1 inh conf,Beacon interf,others
CC1CCCN(CCCNC(=O)C2CCC(CNS(=O)(=O)c3cccc4nsnc34)CC2)C1 (stereo not drawn),0,-30,50*,1,0,-3,4,2,
Cc1ccc2nc(/C(C#N)=C\c3ccc(Oc4ccc([N+](=O)[O-])cn4)cc3)[nH]c2c1,0,-13,54*,11,0,1,6,3,
CCCCn1c(NC(=O)CC)c(C#N)c2nc3ccccc3nc21,0,-18,74*,11,0,28,1,2,
O=C(O)c1ccccc1/C=N/NC(=O)c1cc(-c2ccco2)nc2ccccc12,33,57*,91*,77*,0,5,38*,-1,DNMT1 interf DR=>99
NS(=O)(=O)c1ccc(N/C=C\C(=O)c2ccc3ccccc3c2)cc1,12,3,88*,-1,49*,3,2,3,
Cc1ccc(Sc2ccc(/C=C3/C(=O)NN(c4ccccc4)C3=O)o2)cc1,4,-22,65*,3,0,8,13,3,
S=c1[nH]nc(-c2ccco2)n1/N=C/C=C/c1ccco1,2,14,83*,5,5,5,2,3,
COc1ccc(Cl)cc1NC(=O)CCNC(=O)OCc1ccccc1,1,3,4,-6,5,3,.,.,
CCc1nnc(NC(=O)CSc2nnc(-c3ccc(OC)cc3)n2C)s1,-1,0,-3,-2,2,1,.,.,
COc1ccc(F)cc1S(=O)(=O)Nc1cc2c3c(c1)CCC(=O)N3CCC2,-1,7,1,1,0,0,.,.,
COC(=O)c1ccccc1NC(=O)c1cc2ncc(Br)cn2n1,5,1,68*,40,5,7,0,-4,
O=C(CCN1CCc2ccccc2C1)c1ccc2c(c1)OCCO2,-2,-1,0,-5,0,2,.,.,
O=C1C(=O)c2c(ccc3ccccc23)-c2ccccc21,43,61*,108*,101*,.,16,28,-10,DNMT1 interf DR=>99
Cc1ccc(NC(=O)CSc2nc3ccccc3c3nc4ccccc4n23)cc1,0,2,52*,3,0,0,2,-6,
C[C@H]1c2cccc(O)c2C(O)=C2C(=O)C3(O)C(O)=C(C(N)=O)C(=O)[C@@H](N(C)C)[C@@H]3[C@@H](O)[C@@H]21 (stereo partly drawn),1,1,-2,-14,1,-2,.,.,
O=C(COc1ccc(/C=N/NC(=O)c2cc3ccccc3o2)cc1Br)Nc1ccccc1,29,-1,64*,83*,16,64*,-3,-9,
Cc1cc2c(N)cccc2nn1,93*,73*,127*,60*,1,75*,1,0,
Cc1cc(C)c(NC(=O)CSc2nc(COc3ccccc3)nc3ccccc23)c(C)c1,0,-4,70*,-4,7,1,0,-7,
c1ccc(CCn2c(SCc3ccccc3)nnc2-c2ccncc2)cc1,0,-2,3,-8,3,0,.,.,
N#Cc1cc2cc3c(cc2nc1SCC(=O)N1CCCC1)OCCO3,0,-31,3,-3,0,-2,.,.,
